Source: ChEMBL document CHEMBL4138104, “Indole carboxylic acid esters of melampomagnolide B are potent anticancer agents against both hematological and solid tumor cells” (Eur J Med Chem, 2017)

Columns and labels:
Type in all cases: functional
CCRF-CEM = test: Growth inhibition of human CCRF-CEM cells incubated for 48 hrs by sulforhodamine B assay
How it was run: (§1)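 NCI-60 screen. Compounds were dosed at five concentrations spanning 10^-4 to 10^-8 M for 48 h at 37 °C. Cells were TCA-fixed, stained with 0.4% SRB and read at 515 nm against time-zero and vehicle controls. GI50 is the concentration giving a 50% reduction in net protein increase.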

HL-60(TB) = test: Growth inhibition of human HL-60(TB) cells incubated for 48 hrs by sulforhodamine B assay; settings: HL-60, 48 h
How it was run: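 Performed at NCI's 60-line screen. Cells grown in RPMI with 5% FBS and 2 mM L-glutamine, plated 5,000–40,000 cells/well and incubated 24 h at 37 °C before compound addition. DMSO stocks were diluted in medium with gentamicin, and five concentrations spanning 10^-4 to 10^-8 M were tested. Exposure was 48 h. Cells were fixed with TCA, stained with SRB, and read at 515 nm. GI50 taken from log dose-response curves as 50% reduction in net protein increase versus control.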

K562 = test: Growth inhibition of human K562 cells incubated for 48 hrs by sulforhodamine B assay; settings: K562, 48 h; how it was run: as §1
MOLT-4 = test: Growth inhibition of human MOLT4 cells incubated for 48 hrs by sulforhodamine B assay; settings: MOLT-4, 48 h; how it was run: as §1
RPMI-8226 = test: Growth inhibition of human RPMI8226 cells incubated for 48 hrs by sulforhodamine B assay; settings: RPMI-8226, 48 h; how it was run: as §1
A549 = test: Growth inhibition of human A549/ATCC cells incubated for 48 hrs by sulforhodamine B assay; settings: A549, 48 h; how it was run: as §1
HOP-92 = test: Growth inhibition of human HOP92 cells incubated for 48 hrs by sulforhodamine B assay; settings: HOP-92, 48 h; how it was run: as §1
NCI-H226 = test: Growth inhibition of human NCI-H226 cells incubated for 48 hrs by sulforhodamine B assay; settings: NCI-H226, 48 h; how it was run: as §1
NCI-H23 = test: Growth inhibition of human NCI-H23 cells incubated for 48 hrs by sulforhodamine B assay; settings: NCI-H23, 48 h; how it was run: as §1
NCI-H322M = test: Growth inhibition of human NCI-H322M cells incubated for 48 hrs by sulforhodamine B assay; how it was run: as §1
NCI-H460 = test: Growth inhibition of human NCI-H460 cells incubated for 48 hrs by sulforhodamine B assay; settings: NCI-H460, 48 h; how it was run: as §1
NCI-H522 = test: Growth inhibition of human NCI-H522 cells incubated for 48 hrs by sulforhodamine B assay; settings: NCI-H522, 48 h; how it was run: as §1
HCC 2998 = test: Growth inhibition of human HCC2998 cells incubated for 48 hrs by sulforhodamine B assay; settings: HCC 2998, 48 h; how it was run: as §1
HCT-116 = test: Growth inhibition of human HCT116 cells incubated for 48 hrs by sulforhodamine B assay; settings: HCT-116, 48 h; how it was run: as §1
HCT-15 = test: Growth inhibition of human HCT15 cells incubated for 48 hrs by sulforhodamine B assay; settings: HCT-15, 48 h; how it was run: as §1
HT-29 = test: Growth inhibition of human HT-29 cells incubated for 48 hrs by sulforhodamine B assay; settings: HT-29, 48 h; how it was run: as §1
KM12 = test: Growth inhibition of human KM12 cells incubated for 48 hrs by sulforhodamine B assay; settings: KM12, 48 h; how it was run: as §1
SW-620 = test: Growth inhibition of human SW620 cells incubated for 48 hrs by sulforhodamine B assay; settings: SW-620, 48 h
How it was run: (§2)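 NCI-60 screen run at NCI. Cells grown in RPMI medium with 5% FBS and 2 mM L-glutamine, plated at 5,000–40,000 cells/well, and preincubated 24 h at 37 °C. Time-zero plates were TCA-fixed. Compounds came from DMSO stocks and were tested at five concentrations from 10^-4 to 10^-8 M for 48 h. Cells were then TCA-fixed, stained with 0.4% SRB, and OD read at 515 nm. GI50 is the concentration giving a 50% reduction in net protein increase versus control.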

SF-268 = test: Growth inhibition of human SF268 cells incubated for 48 hrs by sulforhodamine B assay; settings: SF-268, 48 h; how it was run: as §1
SF-295 = test: Growth inhibition of human SF295 cells incubated for 48 hrs by sulforhodamine B assay; settings: SF-295, 48 h; how it was run: as §1
SF-539 = test: Growth inhibition of human SF539 cells incubated for 48 hrs by sulforhodamine B assay; settings: SF-539, 48 h; how it was run: as §1
SNB-19 = test: Growth inhibition of human SNB19 cells incubated for 48 hrs by sulforhodamine B assay; settings: SNB-19, 48 h; how it was run: as §2
U-251 = test: Growth inhibition of human U251 cells incubated for 48 hrs by sulforhodamine B assay; settings: U-251, 48 h; how it was run: as §2
LOX IMVI = test: Growth inhibition of human LOXIMVI cells incubated for 48 hrs by sulforhodamine B assay; how it was run: as §1
Malme-3M = test: Growth inhibition of human MALME-3M cells incubated for 48 hrs by sulforhodamine B assay; how it was run: as §1
SK-MEL-28 = test: Growth inhibition of human SK-MEL-28 cells incubated for 48 hrs by sulforhodamine B assay; settings: SK-MEL-28, 48 h; how it was run: as §1
UACC-257 = test: Growth inhibition of human UACC257 cells incubated for 48 hrs by sulforhodamine B assay; settings: UACC-257, 48 h; how it was run: as §2
OVCAR-5 = test: Growth inhibition of human OVCAR5 cells incubated for 48 hrs by sulforhodamine B assay; settings: OVCAR-5, 48 h; how it was run: as §1
OVCAR-8 = test: Growth inhibition of human OVCAR8 cells incubated for 48 hrs by sulforhodamine B assay; settings: OVCAR-8, 48 h; how it was run: as §1
NCI/ADR-RES = test: Growth inhibition of human NCI/ADR-RES cells incubated for 48 hrs by sulforhodamine B assay; how it was run: as §1
SK-OV-3 = test: Growth inhibition of human SKOV3 cells incubated for 48 hrs by sulforhodamine B assay; settings: SK-OV-3, 48 h; how it was run: as §1
A498 = test: Growth inhibition of human A498 cells incubated for 48 hrs by sulforhodamine B assay; settings: A498, 48 h; how it was run: as §1
RXF 393 = test: Growth inhibition of human RXF393 cells incubated for 48 hrs by sulforhodamine B assay; settings: RXF 393, 48 h; how it was run: as §1
SN12C = test: Growth inhibition of human SN12C cells incubated for 48 hrs by sulforhodamine B assay; how it was run: as §1
UO-31 = test: Growth inhibition of human UO31 cells incubated for 48 hrs by sulforhodamine B assay; settings: UO-31, 48 h; how it was run: as §2
MCF7 = test: Growth inhibition of human MCF7 cells incubated for 48 hrs by sulforhodamine B assay; settings: MCF7, 48 h; how it was run: as §1
[1] = Cytotoxicity against human M9-ENL1 cells assessed as reduction in cell viability by trypan blue staining-based assay
How it was run: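 M9-ENL1 AML cells (MLL-ENL-transduced human blood cells) plated at 10^6 cells/mL in alpha-MEM with 5% human plasma, 20% FBS, SCF, IL-3, IL-7 and FLT3. Drug diluted from DMSO stock into PBS, final DMSO ≤0.5%. After 24 h exposure, dead cells assessed by trypan blue and by flow cytometry (Annexin V/PI or Annexin V/7-AAD). Viability normalized to vehicle; EC50 from dose-response curves; triplicate.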

Structure (SMILES) | GI50 (CCRF-CEM) [nM] | GI50 (HL-60(TB)) [nM] | GI50 (K562) [nM] | GI50 (MOLT-4) [nM] | GI50 (RPMI-8226) [nM] | GI50 (A549) [nM] | GI50 (HOP-92) [nM] | GI50 (NCI-H226) [nM] | GI50 (NCI-H23) [nM] | GI50 (NCI-H322M) [nM] | GI50 (NCI-H460) [nM] | GI50 (NCI-H522) [nM] | GI50 (HCC 2998) [nM] | GI50 (HCT-116) [nM] | GI50 (HCT-15) [nM] | GI50 (HT-29) [nM] | GI50 (KM12) [nM] | GI50 (SW-620) [nM] | GI50 (SF-268) [nM] | GI50 (SF-295) [nM] | further results
CN(C)CC1C(=O)O[C@@H]2[C@H]3O[C@]3(C)CC/C=C(/COC(=O)c3cc4ccccc4[nH]3)CC[C@@H]12.O=C(O)/C=C/C(=O)O (some centres undefined) | 320 | 240 | 630 | 1510 | 280 | 2440 | 1400 | 1980 | 1960 | 10800 | 5850 | 1220 | 1720 | 290 | 290 | 430 | 2240 | 1700 | 1480 | 3950 | GI50 (SF-539): 2510 nM; GI50 (SNB-19): 11900 nM; GI50 (U-251): 2610 nM; GI50 (LOX IMVI): 170 nM; GI50 (Malme-3M): 2010 nM; GI50 (SK-MEL-28): 2210 nM; GI50 (UACC-257): 1470 nM; GI50 (OVCAR-5): 2380 nM; GI50 (OVCAR-8): 1680 nM; GI50 (NCI/ADR-RES): 1420 nM; GI50 (SK-OV-3): 2190 nM; GI50 (A498): 13100 nM; GI50 (RXF 393): 1140 nM; GI50 (SN12C): 2210 nM; GI50 (UO-31): 520 nM; GI50 (MCF7): 610 nM; EC50 [1]: 2800 nM
C=C1C(=O)O[C@@H]2[C@H]3O[C@]3(C)CC/C=C(/COC(=O)c3cc4cc(F)ccc4[nH]3)CC[C@@H]12 | 910 | 2070 | 2240 | 2260 | 2000 | 3080 | 1380 | 1760 | 1900 | 2690 | 3040 | 1650 | 2020 | 1500 | 1150 | 1130 | 1980 | 1430 | 1620 | 7100 | GI50 (SF-539): 1550 nM; GI50 (SNB-19): 5040 nM; GI50 (U-251): 1820 nM; GI50 (LOX IMVI): 1050 nM; GI50 (Malme-3M): 1670 nM; GI50 (SK-MEL-28): 1790 nM; GI50 (UACC-257): 2280 nM; GI50 (OVCAR-5): 1770 nM; GI50 (OVCAR-8): 2170 nM; GI50 (NCI/ADR-RES): 1980 nM; GI50 (SK-OV-3): 11600 nM; GI50 (A498): 3350 nM; GI50 (RXF 393): 1470 nM; GI50 (SN12C): 1850 nM; GI50 (UO-31): 1200 nM; GI50 (MCF7): 1020 nM; EC50 [1]: 2800 nM
